≈ marks a conversion by molar mass, not a printed value.
How the values were obtained:
HeLa = experiment: Cytotoxicity against human HeLa cells assessed as change in cell morphology; format: functional
In short: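 The minimum cytotoxic concentration (MCC) is the concentration causing a microscopically detectable alteration of cell morphology in the uninfected host cell culture.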

Human alphaherpesvirus 2 = experiment: Antiviral activity against Herpes simplex virus 2 infected in HEL cells assessed as protection against in virus-induced cytopathogenicity; format: functional
[1] = tested on: Vesicular stomatitis virus; experiment: Antiviral activity against sVesicular stomatitis virus infected in HEL cells assessed as protection against virus-induced cytopathogenicity; format: functional
Human alphaherpesvirus 1 [2] = experiment: Antiviral activity against acyclovir-resistant thymidine kinase-deficient HSV1 KOS infected in human HEL cells assessed as protection against virus-induced cytopathogenicity; format: functional; conditions: Human alphaherpesvirus 1, KOS
[3] = tested on: Vesicular stomatitis virus; experiment: Antiviral activity against Vesicular stomatitis virus infected in human HeLa cells assessed as protection against virus-induced cytopathogenicity; format: functional
Coxsackievirus B4 [4] = experiment: Antiviral activity against Coxsackievirus B4 infected in human HeLa cells assessed as protection against virus-induced cytopathogenicity; format: functional; conditions: Enterovirus B
[5] = tested on: Respiratory syncytial virus; experiment: Antiviral activity against RSV infected in human HeLa cells assessed as protection against virus-induced cytopathogenicity; format: functional
Human respirovirus 3 = experiment: Antiviral activity against Parainfluenza-3 virus infected in african green monkey Vero cells assessed as protection against virus-induced cytopathogenicity; format: functional
[6] = tested on: Mammalian orthoreovirus 1; experiment: Antiviral activity against Reovirus 1 infected in african green monkey Vero cells assessed as protection against virus-induced cytopathogenicity; format: functional
Sindbis virus = experiment: Antiviral activity against Sindbis virus infected in african green monkey Vero cells assessed as protection against virus-induced cytopathogenicity; format: functional
Coxsackievirus B4 [7] = experiment: Antiviral activity against Coxsackievirus B4 infected in african green monkey Vero cells assessed as protection against virus-induced cytopathogenicity; format: functional; conditions: Enterovirus B
Punta Toro virus = experiment: Antiviral activity against Punta Toro virus infected in african green monkey Vero cells assessed as protection against virus-induced cytopathogenicity; format: functional
[8] = Cytotoxicity against HEL cells assessed as change in cell morphology; format: cell-based; conditions: human
In short: (§1)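 HEL cell cultures examined under the microscope. Minimal cytotoxic concentration (MCC) is the concentration that causes a microscopically detectable alteration of cell morphology. Compounds were tested at subtoxic concentrations alongside the antiviral tests.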

[9] = Cytotoxicity against african green monkey Vero cells assessed as change in cell morphology; format: cell-based; conditions: chlorocebus sabaeus
In short: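 Vero cell cultures were used for the broad-spectrum antiviral screen. The MCC endpoint is the lowest concentration that causes a microscopically detectable alteration of cell morphology. Activity was called when 5 × MIC < MCC.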

Human alphaherpesvirus 1 [10] = experiment: Antiviral activity against HSV1 KOS infected in HEL cells assessed as protection against virus-induced cytopathogenicity; format: functional; conditions: Human alphaherpesvirus 1, KOS
Human betaherpesvirus 5 = experiment: Antiviral activity against Cytomegalovirus AD169 infected in HEL cells assessed as reduction in virus plaque formation; format: functional, organism-based; conditions: Human betaherpesvirus 5, AD169, HEL
In short: (§2)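 Plaque reduction in HEL cells against CMV (AD-169, Davis) or VZV (TK⁺ OKA, TK⁻ 07/1), using a virus input of 20 PFU. EC50 is the concentration that reduced plaque formation by 50%.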

Cytomegalovirus = experiment: Antiviral activity against Cytomegalovirus Davis infected in HEL cells assessed as reduction in virus plaque formation; format: functional, organism-based; conditions: Human betaherpesvirus 5, Davis; in short: as §2
Human alphaherpesvirus 3 [11] = experiment: Antiviral activity against Varicella Zoster Virus OKA infected in HEL cells assessed as reduction in virus plaque formation; format: functional, organism-based; conditions: Human alphaherpesvirus 3, OKA; in short: as §2
Human alphaherpesvirus 3 [12] = experiment: Antiviral activity against thymidine kinase deficient Varicella Zoster Virus 07/1 infected in HEL cells assessed as reduction in virus plaque formation; format: functional, organism-based; conditions: Human alphaherpesvirus 3, 07/1, HEL; in short: as §2
[13] = Cytotoxicity against Cytomegalovirus infected HEL cells assessed as change in cell morphology; format: cell-based; conditions: human; in short: as §1
[14] = Cytotoxicity against Cytomegalovirus infected HEL cells assessed as reduction in cell growth; format: cell-based; conditions: human
[15] = Cytotoxicity against Varicella Zoster Virus infected human […] cells assessed as change in cell morphology; format: cell-based
[16] = Cytotoxicity against Varicella Zoster Virus infected human […] cells assessed as reduction in cell growth; format: cell-based
[17] = tested on: Human immunodeficiency virus 2; experiment: Antiviral activity against HIV-2 ROD infected human MT4 cells assessed as protection against virus-induced cytopathogenicity; format: functional, organism-based; conditions: Human immunodeficiency virus 2, ISOLATE ROD
In short: (§3)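 HIV-1 (IIIB) or HIV-2 (ROD) infection of MT-4 cells, scored as protection against virus-induced cytopathicity. IC50 was derived from protection.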

[18] = tested on: Human immunodeficiency virus 1; experiment: Antiviral activity against HIV-1 3B infected human MT4 cells assessed as protection against virus-induced cytopathogenicity; format: functional, organism-based; conditions: Human immunodeficiency virus 1, 3B; in short: as §3
[19] = Cytotoxicity against HIV-1 3B infected human MT4 cells; format: cell-based; conditions: HIV-1 3B-infected MT4 cells
[20] = Selectivity index, ratio of MCC for HEL cells to MIC50 for vaccinia virus; format: functional
In short: (§4)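 In HEL cell cultures, SI = MCC/MIC. MCC is the concentration giving microscopically detectable alteration of HEL cell morphology, and MIC is the minimal concentration effective against vaccinia or VSV cytopathicity.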

[21] = Selectivity index, ratio of MCC for HEL cells to MIC50 for vesicular stomatitis virus; format: functional; in short: as §4

SMILES	MCC (HeLa) [µg/mL]	MIC50 (Human alphaherpesvirus 2) [mg/L]	MIC50 [1] [mg/L]	MIC50 (Human alphaherpesvirus 1 [2]) [mg/L]	MIC50 [3] [mg/L]	MIC50 (Coxsackievirus B4 [4]) [mg/L]	MIC50 [5] [mg/L]	MIC50 (Human respirovirus 3) [mg/L]	MIC50 [6] [mg/L]	MIC50 (Sindbis virus) [mg/L]	MIC50 (Coxsackievirus B4 [7]) [mg/L]	MIC50 (Punta Toro virus) [mg/L]	MCC [8] [µg/mL]	MCC [9] [µg/mL]	MIC50 (Human alphaherpesvirus 1 [10]) [mg/L]	EC50 (Human betaherpesvirus 5) [mg/L]	EC50 (Cytomegalovirus) [mg/L]	EC50 (Human alphaherpesvirus 3 [11]) [mg/L]	EC50 (Human alphaherpesvirus 3 [12]) [mg/L]	CC50 [13] [mg/L]	other results
O=c1[nH]c(=O)n([C@H]2C[C@H](O)[C@@H](CO)O2)cc1/C=C/Br [BRIVUDINE]	> 250	10 (≈ 30 µM)	> 250	> 250	> 250	> 250	> 250	> 250	> 250	> 250	> 250	> 250	> 250	> 250							
CS(=O)(=O)Nc1ccc(NC(=S)NCCc2ccccc2)cc1Oc1ccccc1	40	> 8	> 8	> 8	> 8	> 8	> 8	> 1.6	> 1.6	> 1.6	> 1.6	> 1.6	40	8	> 8	> 20	> 20	> 20	> 20	100 (≈ 226 µM)	CC50 [14]: 48 mg/L (≈ 109 µM); CC50 [15]: ≥ 100 mg/L; CC50 [16]: 48 mg/L (≈ 109 µM); IC50 [17]: > 20.8 mg/L; IC50 [18]: > 20.8 mg/L; CC50 [19]: 20.8 mg/L (≈ 47.1 µM)
NC(=O)c1ncn([C@@H]2O[C@H](CO)[C@@H](O)[C@H]2O)n1 [RIBAVIRIN]	> 250	250 (≈ 1020 µM)	150 (≈ 614 µM)	> 250	30 (≈ 123 µM)	150 (≈ 614 µM)	50 (≈ 205 µM)	150 (≈ 614 µM)	150 (≈ 614 µM)	> 250	> 250	250 (≈ 1020 µM)	> 250	> 250	250 (≈ 1020 µM)						
CCCNC(=S)Nc1ccc(NS(C)(=O)=O)c(Oc2ccccc2)c1	200	> 40	> 40	> 40	> 40	> 40	40 (≈ 105 µM)	> 8	> 8	> 8	> 8	> 8	200	40	> 40	54.7 (≈ 144 µM)	54.7 (≈ 144 µM)	> 20	> 20	> 100	CC50 [14]: 56 mg/L (≈ 148 µM); CC50 [15]: 100 mg/L (≈ 263 µM); CC50 [16]: 56 mg/L (≈ 148 µM); IC50 [17]: > 89.3 mg/L; IC50 [18]: > 89.3 mg/L; CC50 [19]: 89.3 mg/L (≈ 235 µM)
CS(=O)(=O)Nc1ccc(NC(=S)NCCc2ccc(Cl)cc2)cc1Oc1ccccc1	100	> 100	> 100	> 100	> 20	> 20	> 20	> 20	> 20	> 20	> 20	> 20	> 100	100	> 100						IC50 [17]: > 14.8 mg/L; IC50 [18]: > 14.8 mg/L; CC50 [19]: 14.8 mg/L (≈ 31.2 µM)
Nc1nc2c(ncn2COCCO)c(=O)[nH]1 [ACYCLOVIR]		0.4 (≈ 1.78 µM)	> 250	50 (≈ 222 µM)									> 250								
CS(=O)(=O)Nc1ccc(NC(=S)NCc2ccccc2)cc1Oc1ccccc1	40	> 8	> 8	> 8	> 8	> 8	> 8	> 8	> 8	> 8	> 8	> 8	40	40	> 8	> 4	> 4	> 4	> 4	20 (≈ 46.8 µM)	CC50 [14]: 45.2 mg/L (≈ 106 µM); CC50 [15]: 20 mg/L (≈ 46.8 µM); CC50 [16]: 45.2 mg/L (≈ 106 µM); IC50 [17]: > 18.3 mg/L; IC50 [18]: 20.1 mg/L (≈ 47.1 µM); CC50 [19]: 61.6 mg/L (≈ 144 µM)
CNC(=S)Nc1ccc(NS(C)(=O)=O)c(Oc2ccccc2)c1	> 100	> 100	> 100	> 100	100 (≈ 285 µM)	> 100	> 100	> 100	> 100	> 100	> 100	> 100	> 100	> 100	> 100						IC50 [17]: > 125 mg/L; IC50 [18]: > 125 mg/L; CC50 [19]: > 125 mg/L
CS(=O)(=O)Nc1ccc(NC(=S)Nc2ccc([N+](=O)[O-])cc2)cc1Oc1ccccc1	40	> 8	8 (≈ 17.4 µM)	8 (≈ 17.4 µM)	> 8	> 8	> 8	> 8	> 8	> 8	> 8	> 8	40	40	> 8	54.7 (≈ 119 µM)	54.7 (≈ 119 µM)	> 20	> 20	> 100	CC50 [14]: > 100 mg/L; CC50 [15]: 100 mg/L (≈ 218 µM); CC50 [16]: > 100 mg/L; Selectivity Index [20]: 5; Selectivity Index [21]: 5; IC50 [17]: > 15.2 mg/L; IC50 [18]: > 15.2 mg/L; CC50 [19]: 15.2 mg/L (≈ 33.1 µM)
Nc1ccn(C[C@@H](CO)OCP(=O)(O)O)c(=O)n1.O.O [CIDOFOVIR]																0.24	0.37	0.0095	12.6	400	CC50 [14]: 57 mg/L; CC50 [15]: > 50 mg/L; CC50 [16]: 244 mg/L
CS(=O)(=O)Nc1ccc(NC(=S)NC2CCCCC2)cc1Oc1ccccc1	40	> 8	> 8	> 8	> 8	> 8	> 8	> 1.6	> 1.6	> 1.6	> 1.6	> 1.6	40	8	> 8	> 4	> 4	> 20	> 0.8	20 (≈ 47.7 µM)	CC50 [14]: 33.6 mg/L (≈ 80.1 µM); CC50 [15]: ≥ 4 mg/L; CC50 [16]: 82.4 mg/L (≈ 196 µM); IC50 [17]: > 35.3 mg/L; IC50 [18]: > 35.3 mg/L; CC50 [19]: 35.3 mg/L (≈ 84.1 µM)
Nc1ncnc2c1ncn2C[C@H](O)CO [(S)-DHPA]	> 250				150 (≈ 717 µM)	150 (≈ 717 µM)	> 250	50 (≈ 239 µM)	250 (≈ 1190 µM)	> 250	> 250	> 250		> 250							
Nc1nc2c(ncn2COC(CO)CO)c(=O)[nH]1 [GANCICLOVIR]		0.0064 (≈ 0.0251 µM)	> 100	2.4 (≈ 9.4 µM)									> 100		0.032 (≈ 0.125 µM)	1.4 (≈ 5.49 µM)	1.7 (≈ 6.66 µM)	1 (≈ 3.92 µM)	15 (≈ 58.8 µM)	400 (≈ 1570 µM)	CC50 [14]: 80 mg/L (≈ 313 µM); CC50 [15]: > 50 mg/L; CC50 [16]: 190 mg/L (≈ 744 µM)
C=CCNC(=S)Nc1ccc(NS(C)(=O)=O)c(Oc2ccccc2)c1	200	> 40	> 40	> 40	> 40	> 40	40 (≈ 106 µM)	≥ 24	> 40	> 40	> 40	> 40	200	200	> 40	54.7 (≈ 145 µM)	54.7 (≈ 145 µM)	58.5 (≈ 155 µM)	49 (≈ 130 µM)	> 100	CC50 [14]: 82.4 mg/L (≈ 218 µM); CC50 [15]: > 100 mg/L; CC50 [16]: 82.4 mg/L (≈ 218 µM); IC50 [17]: > 12.8 mg/L; IC50 [18]: > 87.2 mg/L; CC50 [19]: 101 mg/L (≈ 269 µM)

Reference: ChEMBL document CHEMBL1153581, “Synthesis, antiviral and anticancer activity of some novel thioureas derived from N-(4-nitro-2-phenoxyphenyl)-methanesulfonamide” (Eur J Med Chem, 2009)
